Molecules are shown by their SMILES. Active and inactive are the calls of the source. The calls are words filed in the database; no cut-off is given here.

Test [1] deals with T1, Aldo-keto reductase family 1 member B1 (Homo sapiens, UniProt P15121). Put plainly: In vitro inhibitory activity against aldose reductase isolated from human placenta at 10e-5 M. Put shortly:
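Aldose reductase purified from human placenta; DL-glyceraldehyde as substrate with NADPH as cofactor; enzyme inhibition measured in vitro.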

Test [2] concerns Rattus norvegicus. Put plainly: In vivo inhibition of sorbitol accumulation in the sciatic nerve in streptozotocin induced diabetic rat model at a concentration of 25 mg/kg. Format: functional. Put shortly:
(§1)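 Rats (n = 4) were made diabetic with a single iv dose of streptozotocin (86 mg/kg). Compound was given by oral gavage at 4, 7 and 24 h. Animals were killed at 27 h and sciatic nerve sorbitol measured. Percent inhibition is relative to untreated diabetic rats (n = 4), with significance by Student's t test (p < 0.05).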

The target of test [3] is T1, Aldo-keto reductase family 1 member B1. Description: In vitro inhibitory activity against aldose reductase isolated from human placenta.
Test [4] relates to Rattus norvegicus. Description: In vivo inhibition of sorbitol accumulation in the sciatic nerve in streptozotocin induced diabetic rat model at a concentration of 10 mg/kg. Format: functional. The method in brief: as §1
The subject of test [5] is Rattus norvegicus. Description: In vivo inhibition of sorbitol accumulation in the sciatic nerve in streptozotocin induced diabetic rat model at a concentration of 25 mg/kg; NS=not significant. Format: functional, organism-based. Also noted: dose 25 mg/kg. Put shortly: as §1
The subject of test [6] is Rattus norvegicus. Description: In vivo inhibition of sorbitol accumulation in the sciatic nerve in streptozotocin induced diabetic rat model at a concentration of 10 mg/kg; NS=not significant. Also noted: dose 10 mg/kg. It is filed as functional, organism-based. The method in brief: as §1
Test [7] deals with Rattus norvegicus. Put plainly: In vivo inhibition of sorbitol accumulation in the sciatic nerve in streptozotocin induced diabetic rat model at a concentration of 100 mg/kg. Format: functional. The method in brief:
as §1

`COc1cc(NC(=O)Cn2nc(CC(=O)O)c3ccccc3c2=O)cc(OC)c1OC` yielded an inhibition in test [1] of 20%.

Turning to `O=C(O)Cc1nn(Cc2nc(-c3ccccc3C(F)(F)F)no2)c(=O)c2ccccc12`, in test [2], 25 mg/kg produced 60% inhibition in vivo. This compound registered an IC50 in test [3] of 0.22 µM.

For the compound `O=C(O)Cc1nn(Cc2nc3cc(Cl)ccc3o2)c(=O)c2ccccc12`, in test [4], testing at 10 mg/kg gave an inhibition in vivo of 72%. Besides, in test [3], half-maximal inhibition (IC50) was put at 0.078 µM.

In the case of `O=C(O)Cc1nn(Cc2nc(-c3ccccc3)co2)c(=O)c2ccccc12`, the IC50 in test [3] was 3.2 µM.

`O=C(O)Cc1nn(Cc2nc(-c3ccccc3)cs2)c(=O)c2ccccc12`: inhibition in test [3] was half-maximal at 0.034 µM (IC50).

For `O=C(O)Cc1nn(Cc2csnc2-c2ccccc2)c(=O)c2ccccc12`, the IC50 in test [3] was 10 µM.

Take `O=C(O)Cc1nn(Cc2noc(-c3ccccc3Cl)n2)c(=O)c2ccccc12`: the IC50 in test [3] turned out to be 0.028 µM.

In turn, `O=C(O)Cc1nn(Cc2cn3ccc(Cl)cc3n2)c(=O)c2ccccc12` returned an IC50 in test [3] of 0.037 µM. This IC50 and that of the compound before are within 1.5-fold of each other.

For `COc1ccccc1-c1noc(Cn2nc(CC(=O)O)c3ccccc3c2=O)n1`, in test [3], half-maximal inhibition (IC50) was put at 0.47 µM. In addition, the inhibition result in test [5] was “inactive”.

The compound `O=C(O)Cc1nn(Cc2cc3cc(F)ccc3s2)c(=O)c2ccccc12` yielded an inhibition in vivo at 25 mg/kg in test [2] of 49%. The compound further gave an IC50 in test [3] of 0.15 µM.

In test [2], `O=C(O)Cc1nn(Cc2nc(-c3ccccc3F)no2)c(=O)c2ccccc12` returned an inhibition in vivo at 25 mg/kg of 69%. This compound also yielded an IC50 in test [3] of under 0.01 µM.

On to `O=C(O)Cc1nn(Cc2nc(-c3ccccc3)ns2)c(=O)c2ccccc12`, for which the IC50 in test [3] is 2.2 µM.

On to `O=C(O)Cc1nn(Cc2nc(-c3c(F)cccc3Cl)no2)c(=O)c2ccccc12`, for which the IC50 in test [3] stood at 0.24 µM.

The compound `O=C(O)Cc1nn(CC(=O)Nc2cc(C(F)(F)F)cc(C(F)(F)F)c2)c(=O)c2ccccc12` registered an IC50 in test [3] of 1.1 µM.

In test [3], `O=C(O)Cc1nn(Cc2nc(-c3ccccc3)c(-c3ccccc3)o2)c(=O)c2ccccc12` yielded an IC50 of 4.5 µM.

For `O=C(O)Cc1nn(Cc2cc3ccccc3[nH]2)c(=O)c2ccccc12`, in test [3], the IC50 is 0.87 µM.

In test [3], `O=C(O)Cc1nn(Cc2cc3cc(Cl)ccc3o2)c(=O)c2ccccc12` returned an IC50 of 0.15 µM.

`O=C(O)Cc1nn(C/C(S)=N/c2cccc(C(F)(F)F)c2)c(=O)c2ccccc12` came in with an IC50 in test [3] of 0.052 µM.

The compound `O=C(O)Cc1nn(CC(=O)Nc2ccccc2Cl)c(=O)c2ccccc12` displayed an IC50 in test [3] of 0.43 µM. This IC50 lies about 8.3-fold higher than the previous one.

The compound `O=C(O)Cc1nn(CC(=S)Nc2cc(C(F)(F)F)ccc2Br)c(=O)c2ccccc12` gave an IC50 in test [3] of 0.2 µM.

As for `O=C(O)Cc1nn(Cc2cc3cc(Br)ccc3s2)c(=O)c2ccccc12`, in test [3], half-maximal inhibition (IC50) was put at 1 µM.

`O=C(O)Cc1nn(Cc2cc3cc(Cl)ccc3s2)c(=O)c2ccccc12` gave an IC50 in test [3] of 0.25 µM. Compared with the last compound, the IC50 is about 4-fold lower.

In test [3], `O=C(O)Cc1nn(CC(=O)Nc2cc(F)cc(F)c2O)c(=O)c2ccccc12` returned an IC50 of 0.17 µM.

In test [3], `O=C(O)Cc1nn(Cc2cc3c(Cl)cccc3s2)c(=O)c2ccccc12` displayed an IC50 of 0.11 µM.

`O=C(O)Cc1nn(CC(=O)Nc2ccc(Cl)cc2)c(=O)c2ccccc12`: the IC50 in test [3] is 0.44 µM. Compared with the last compound, the IC50 is about 4-fold higher.

`O=C(O)Cc1nn(Cc2ccc3ccccc3n2)c(=O)c2ccccc12` came in with an IC50 in test [3] of 59 µM.

Turning to `O=C(O)Cc1nn(CC(=O)Nc2cc(C(F)(F)F)ccc2Br)c(=O)c2ccccc12`, the IC50 in test [3] was 0.028 µM. Against the preceding compound, the IC50 is about 2100-fold lower.

In the case of `O=C(O)Cc1nn(Cc2cc3cc([N+](=O)[O-])ccc3s2)c(=O)c2ccccc12`, the inhibition entry in test [6] was “inactive”. The same compound had an IC50 in test [3] of 2.2 µM.

In test [3], `O=C(O)Cc1nn(Cc2nc3cc4ccccc4cc3o2)c(=O)c2ccccc12` yielded an IC50 of 3 µM.

For the compound `O=C(O)Cc1nn(Cc2nc(-c3ccccc3Cl)no2)c(=O)c2ccccc12`, the inhibition entry in test [6] is “inactive”. The compound also registered an inhibition in vivo at 25 mg/kg in test [2] of 75%. This compound also registered a 50% inhibitory concentration (IC50) in test [3] of 0.023 µM.

In turn, `O=C(O)Cc1nn(CC(=O)Nc2ccccc2C(F)(F)F)c(=O)c2ccccc12` had a half-inhibitory concentration (IC50) in test [3] of 5.9 µM. This counts as single-digit micromolar.

Regarding `O=C(O)Cc1nn(Cc2ncc(-c3ccccc3)o2)c(=O)c2ccccc12`, in test [3], 0.66 µM corresponded to half-maximal inhibition (IC50).

`O=C(O)Cc1nn(Cc2csc(-c3ccccc3F)n2)c(=O)c2ccccc12`: the IC50 in test [3] came out at 0.46 µM. The IC50 values of the last two compounds are within 1.5-fold of each other.

Take `O=C(O)Cc1nn(Cc2noc(-c3ccccc3C(F)(F)F)n2)c(=O)c2ccccc12`: it took 0.47 µM to reach half-maximal inhibition in test [3] (IC50).

Turning to `O=C(O)Cc1nn(Cc2nc(-c3ccc(F)cc3F)no2)c(=O)c2ccccc12`, in test [2], testing at 25 mg/kg gave an inhibition in vivo of 46%. The compound also gave an IC50 in test [3] of 0.63 µM.

In test [3], `O=C(O)Cc1nn(Cc2nc(-c3ccccc3)no2)c(=O)c2ccccc12` yielded an IC50 of 0.16 µM.

Regarding `O=C(O)Cc1nn(CC(=O)Nc2ccccc2)c(=O)c2ccccc12`, in test [3], the IC50 was determined as 4.9 µM.

With `O=C(O)Cc1nn(Cc2nc3ccccc3o2)c(=O)c2ccccc12`, the IC50 in test [3] amounted to 0.089 µM.

As to `O=C(O)Cc1nn(Cc2nc3cc(C(F)(F)F)ccc3o2)c(=O)c2ccccc12`, the inhibition in vivo at 10 mg/kg in test [4] came to 32%. This compound gave an IC50 in test [3] of 0.031 µM.

`O=C(O)Cc1nn(CC(=O)Nc2cc(C(F)(F)F)cc(C(F)(F)F)c2Br)c(=O)c2ccccc12` gave an IC50 in test [3] of 2.2 µM.

`O=C(O)Cc1nn(Cc2cc3cccnc3s2)c(=O)c2ccccc12` yielded an IC50 in test [3] of 0.42 µM. In test [5], the inhibition entry is “inactive”.

With `O=C(O)Cc1nn(Cc2snc3ccccc23)c(=O)c2ccccc12`, the IC50 in test [3] was found to be 0.72 µM.

In test [3], `O=C(O)Cc1nn(CC(=O)Nc2cccc(F)c2)c(=O)c2ccccc12` gave an IC50 of 0.022 µM. This IC50 is about 33-fold lower than that of the compound before.

`O=C(O)Cc1nn(Cc2nc(-c3ccccc3Cl)ns2)c(=O)c2ccccc12` yielded an IC50 in test [3] of 1.1 µM. Compared with the last compound, the IC50 is about 50-fold higher.

Take `O=C(O)Cc1nn(Cc2nnc(-c3ccccc3)o2)c(=O)c2ccccc12`: it took 3.1 µM to reach half-maximal inhibition in test [3] (IC50). Compared with the last compound, the IC50 is about 2.8-fold higher.

Compound `O=C(O)Cc1nn(Cc2nc(-c3cccc(F)c3F)no2)c(=O)c2ccccc12` returned an inhibition in vivo at 25 mg/kg in test [2] of 89%. The IC50 in test [3] amounted to 0.019 µM.

As for `Cn1c(Cn2nc(CC(=O)O)c3ccccc3c2=O)nc2ccccc21`, in test [3], the IC50 is 4.2 µM. In other words, the single-digit micromolar range.

Regarding `O=C(O)Cc1nn(Cc2nc3cc(C(F)(F)F)ccc3s2)c(=O)c2ccccc12` [ZOPOLRESTAT], the inhibition in vivo at 10 mg/kg in test [4] worked out at 80%.

As to `O=C(O)Cc1nn(Cc2nc3cc(F)cc(F)c3o2)c(=O)c2ccccc12`, testing at 10 mg/kg in test [4] gave an inhibition in vivo of 78%. In test [3], this compound had an IC50 of 0.0032 µM.

In test [3], `O=C(O)Cc1nn(CC(=O)Nc2cc(C(F)(F)F)ccc2O)c(=O)c2ccccc12` gave an IC50 of 0.2 µM.

Turning to `O=C(O)Cc1nn(Cc2nc(-c3ccccn3)no2)c(=O)c2ccccc12`, in test [6], the inhibition result was “inactive”. Also, in test [3], half-maximal inhibition (IC50) required 0.156 µM.

In the case of `O=C(O)Cc1nn(C/C(S)=N/c2cccc(Cl)c2)c(=O)c2ccccc12`, in test [3], the IC50 came to 0.05 µM. This counts as double-digit nanomolar.

`O=C(O)Cc1nn(CC(=O)Nc2cccc(C(F)(F)F)c2)c(=O)c2ccccc12` had an IC50 in test [3] of 0.019 µM.

Regarding `O=C(O)Cc1nn(CC(=O)Nc2ccc(C(F)(F)F)cc2)c(=O)c2ccccc12`, the 50% inhibitory concentration (IC50) in test [3] stood at 2.1 µM. This IC50 lies about 110-fold higher than the previous one.

`O=C(O)Cc1nn(Cc2cc3ccccc3s2)c(=O)c2ccccc12` had an inhibition in vivo at 100 mg/kg in test [7] of 77%. Moreover, the IC50 in test [3] was 0.12 µM.

Take `O=C(O)Cc1nn(Cc2nc3cc(Cl)cc(Cl)c3o2)c(=O)c2ccccc12`: 10 mg/kg produced 63% inhibition in vivo in test [4]. Also, the IC50 in test [3] was determined as 0.032 µM.

Take `O=C(O)Cc1nn(Cc2cc(-c3ccccc3)ns2)c(=O)c2ccccc12`: the midpoint of inhibition in test [3], the IC50, lay at 0.67 µM.

For `Cc1ccccc1-c1noc(Cn2nc(CC(=O)O)c3ccccc3c2=O)n1`, the inhibition result in test [6] is “inactive”. Besides, in test [3], the IC50 was 0.064 µM.

Compound `O=C(O)Cc1nn(Cc2nc3cc(-c4ccccc4)ccc3o2)c(=O)c2ccccc12` yielded an IC50 in test [3] of 6.1 µM.

In test [4], `O=C(O)Cc1nn(Cc2nc3cc(Br)ccc3o2)c(=O)c2ccccc12` registered an inhibition in vivo at 10 mg/kg of 67%. The midpoint of inhibition in test [3], the IC50, lay at 0.027 µM.

Regarding `O=C(O)Cc1nn(Cc2nc(-c3ccc(Br)cc3)no2)c(=O)c2ccccc12`, half-maximal inhibition in test [3] (IC50) was put at 4.6 µM. That is a single-digit micromolar value.

As for `O=C(O)Cc1nn(CC(=O)Nc2cccc(Cl)c2)c(=O)c2ccccc12`, the IC50 in test [3] was 0.013 µM.

For the compound `O=C(O)Cc1nn(Cc2nc3ccc(Br)cc3o2)c(=O)c2ccccc12`, the IC50 in test [3] stood at 0.54 µM.

On to `O=C(O)Cc1nn(Cc2nc(-c3ccccc3Br)no2)c(=O)c2ccccc12`, for which, in test [4], testing at 10 mg/kg gave an inhibition in vivo of 27%. In addition, in test [3], the midpoint of inhibition, the IC50, lay at 0.0065 µM.

In the case of `O=C(O)Cc1nn(Cc2csc(-c3ccccc3)n2)c(=O)c2ccccc12`, inhibition in test [3] was half-maximal at 8.2 µM (IC50).

Values taken from ChEMBL document CHEMBL1126147 (J Med Chem, 1992).
